One may read the EC50 as the concentration at which the effect is half-maximal.

Activity calls are given as the source filed them. The calls are words filed in the database; no cut-off is given here.

A short description of data set [1]: Selectivity ratio of EC50 for mouse NIH3T3 cells to EC50 for human A375 cells. The note with it: NIH3T3 cells versus A375 cells, read-out: Ratio EC50. It counts as toxicity.
Data set [2] in a line: Selectivity ratio of EC50 for mouse NIH3T3 cells to EC50 for human A2780 cells. It counts as toxicity. The conditions noted are these: NIH3T3 cells versus A2780 cells, read-out: Ratio EC50.
The subject of data set [3] is A2780. Briefly: Cytotoxicity against human A2780 cells assessed as reduction in cell viability incubated for 72 hrs by SRB assay. The data set is classed as functional, cell-based. The conditions noted are these: Homo sapiens, A2780, 72 h; read-out: EC50. (In general: Sulforhodamine B stains cellular protein and so reports cell mass.)
Data set [4] is described as follows: Selectivity ratio of EC50 for mouse NIH3T3 cells to EC50 for human HT-29 cells. The data set is classed as toxicity. The conditions noted are these: NIH3T3 cells versus HT-29 cells, read-out: Ratio EC50.
In data set [5] the test system is A-375. Put plainly: Cytotoxicity against human A-375 cells assessed as reduction in cell viability incubated for 72 hrs by SRB assay. The conditions noted are these: Homo sapiens, A-375, 72 h; read-out: EC50. It counts as functional, cell-based.
Data set [6] relates to MCF7. Put plainly: Cytotoxicity against human MCF7 cells assessed as reduction in cell viability incubated for 72 hrs by SRB assay. It counts as functional, cell-based. The conditions noted are these: Homo sapiens, MCF7, 72 h; read-out: EC50.
In data set [7] the test system is HT-29. Put plainly: Cytotoxicity against human HT-29 cells assessed as reduction in cell viability incubated for 72 hrs by SRB assay. It counts as functional, cell-based. The note with it: Homo sapiens, HT-29, 72 h; read-out: EC50.
A short description of data set [8]: Selectivity ratio of EC50 for mouse NIH3T3 cells to EC50 for human FaDu cells.
The nature of data set [9]: Selectivity ratio of EC50 for mouse NIH3T3 cells to EC50 for human MCF7 cells. It counts as toxicity. The note with it: NIH3T3 cells versus MCF7 cells, read-out: Ratio EC50.
Data set [10] concerns NIH3T3. Briefly: Cytotoxicity against mouse NIH3T3 cells assessed as reduction in cell viability incubated for 72 hrs by SRB assay. It counts as cell-based. The note with it: Mus musculus, NIH3T3, 72 h; read-out: EC50.
For data set [11], the system named is FaDu. Briefly: Cytotoxicity against human FaDu cells assessed as reduction in cell viability incubated for 72 hrs by SRB assay. It counts as functional, cell-based. The conditions noted are these: Homo sapiens, FaDu, 72 h; read-out: EC50.
Data set [12] has as its system A-375. Briefly: Induction of apoptosis in human A375 cells assessed as strangulation at 4.8 uM measured after 48 hrs by microscopic analysis. It counts as functional, cell-based. An outline of the steps:
(§1)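 A375 cells treated at 3.0, 4.8 or 6.2 µM and inspected by light microscopy after 24 h or 48 h. Cell number and morphology were scored for apoptotic features: shrinkage, strangulation and blebbing.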

Data set [13] relates to A-375. Briefly: Cell cycle arrest in human A375 cells assessed as accumulation at S phase measured after 48 hrs by propidium iodide staining based flow cytometry (reference value: 31.3%). The data set is classed as functional. Background: In flow cytometry, cells or beads pass a laser one at a time.
Data set [14] concerns A-375. Briefly: Induction of apoptosis in human A375 cells at 4.8 uM measured after 24 hrs by microscopic analysis. It counts as functional, cell-based. In a few lines:
as §1

Data set [15] has as its system A-375. Briefly: Induction of apoptosis in human A375 cells assessed as necrotic cells at 4.8 uM measured after 24 hrs by Annexin V-FITC/propidium iodide staining based flow cytometry (reference value: 0.331%). The data set is classed as functional.
Data set [16] has as its system A-375. Briefly: Cell cycle arrest in human A375 cells assessed as accumulation at subG1 phase measured after 24 hrs by propidium iodide staining based flow cytometry (reference value: 0.46%). It counts as functional.
Data set [17] deals with A-375. Put plainly: Induction of apoptosis in human A375 cells assessed as cell shrinkage at 4.8 uM measured after 48 hrs by microscopic analysis. The data set is classed as functional, cell-based. In a few lines: as §1
The test system of data set [18] is A-375. Briefly: Induction of apoptosis in human A375 cells assessed as early apoptotic cells at 4.8 uM measured after 24 hrs by Annexin V-FITC/propidium iodide staining based flow cytometry (reference value: 2.194%). The data set is classed as functional.
Data set [19] has as its system A-375. Briefly: Induction of apoptosis in human A375 cells assessed as necrotic cells at 4.8 uM measured after 48 hrs by Annexin V-FITC/propidium iodide staining based flow cytometry (reference value: 0.547%). It counts as functional.
The subject of data set [20] is A-375. Put plainly: Induction of apoptosis in human A375 cells assessed as early apoptotic cells at 4.8 uM measured after 48 hrs by Annexin V-FITC/propidium iodide staining based flow cytometry (reference value: 1.622%). It counts as functional.
Data set [21] has as its system A-375. Briefly: Cell cycle arrest in human A375 cells assessed as accumulation at G1 phase measured after 48 hrs by propidium iodide staining based flow cytometry (reference value: 57.3%). The data set is classed as functional.
The test system of data set [22] is A-375. Briefly: Induction of apoptosis in human A375 cells assessed as blebbing at 4.8 uM measured after 48 hrs by microscopic analysis. It counts as functional, cell-based. An outline of the steps: as §1
Data set [23] concerns A-375. Briefly: Induction of apoptosis in human A375 cells assessed as late apoptotic cells at 4.8 uM measured after 24 hrs by Annexin V-FITC/propidium iodide staining based flow cytometry (reference value: 7.352%). The data set is classed as functional.
For data set [24], the system named is A-375. Briefly: Cell cycle arrest in human A375 cells assessed as accumulation at G2/M phase measured after 24 hrs by propidium iodide staining based flow cytometry (reference value: 7.48%). It counts as functional.
Data set [25] concerns A-375. Put plainly: Induction of apoptosis in human A375 cells assessed as viable cells at 4.8 uM measured after 48 hrs by Annexin V-FITC/propidium iodide staining based flow cytometry (reference value: 92.723%). The data set is classed as functional. The note with it: read-out: Activity.
The subject of data set [26] is A-375. Put plainly: Cell cycle arrest in human A375 cells assessed as accumulation at G1 phase measured after 24 hrs by propidium iodide staining based flow cytometry (reference value: 44.59%). It counts as functional.
Data set [27] concerns A-375. Put plainly: Cell cycle arrest in human A375 cells assessed as accumulation at S phase measured after 24 hrs by propidium iodide staining based flow cytometry (reference value: 47.46%). It counts as functional.
The subject of data set [28] is A-375. Put plainly: Induction of apoptosis in human A375 cells assessed as late apoptotic cells at 4.8 uM measured after 48 hrs by Annexin V-FITC/propidium iodide staining based flow cytometry (reference value: 5.108%). It counts as functional.
Data set [29] relates to A-375. Put plainly: Cell cycle arrest in human A375 cells assessed as accumulation at subG1 phase measured after 48 hrs by propidium iodide staining based flow cytometry (reference value: 0.57%). The data set is classed as functional.
For data set [30], the system named is A-375. Put plainly: Induction of apoptosis in human A375 cells assessed as viable cells at 4.8 uM measured after 24 hrs by Annexin V-FITC/propidium iodide staining based flow cytometry (reference value: 90.123%). The data set is classed as functional. The conditions noted are these: read-out: Activity.
Data set [31] deals with A-375. Put plainly: Cell cycle arrest in human A375 cells assessed as accumulation at G2/M phase measured after 48 hrs by propidium iodide staining based flow cytometry (reference value: 10.83%). It counts as functional.

Regarding `C=C(C)[C@@H]1CC[C@]2(C(=O)O)CC[C@]3(C)[C@H](CC[C@@H]4[C@@]5(C)C=C(O)C(=O)C(C)(C)[C@@H]5CC[C@]43C)[C@@H]12`, the selectivity ratio was 0.9 in [1], 1.2 in data set [2], 0.5 in [4] and 1.1 in data set [9]. Further, the EC50 in data set [3] came to 10.5 µM; in [5], 13.8 µM; in [6] it was 12 µM; in [7] it was 26.1 µM; in data set [10] it was 12.8 µM; in data set [11], 14.1 µM. Besides, the “Ratio EC50” value in data set [8] was 0.9.
As to `C=C(C)[C@@H]1CC[C@]2(C(=O)O)CC[C@]3(C)[C@H](CC[C@@H]4[C@@]5(C)C[C@H](O)[C@H](O)C(C)(C)[C@@H]5CC[C@]43C)[C@@H]12`, the selectivity ratio in [1] stood at 1.5; in data set [2], 1.4; in [4], 1; in [9], 1.1. Also, the concentration for a half-maximal effect (EC50) in [3] turned out to be 12.3 µM; in data set [5], 11.2 µM; in [6], 15.8 µM; in data set [7], 17.7 µM; in [10] it was 17.3 µM; in data set [11] it was 16.5 µM. Also, the “Ratio EC50” value in [8] is on record as 1.
As to `C=C(C)[C@@H]1CC[C@]2(C(=O)Nc3cccc4ncccc34)CC[C@]3(C)[C@H](CC[C@@H]4[C@@]5(C)C[C@H](OC(C)=O)[C@H](OC(C)=O)C(C)(C)[C@@H]5CC[C@]43C)[C@@H]12`, the result in [12], in [14], in data set [17] and in data set [22] was Active. The Activity in data set [13] stood at 57.06%; in data set [15], 0.749%; in data set [16], 3.53%; in data set [18], 6.495%; in data set [19], 1.342%; in [20] it was 18.861%. The Activity in data set [21] came to 31.39%; in [23] it was 10.295%; in data set [24], 0.43%; in data set [26], 37.51%; in [27] it was 58.53%; in data set [28], 12.388%. The Activity in data set [29] was 11.49%; in data set [31], 0%. The selectivity ratio in data set [2] came to 37; in [4] it was 4; in data set [9] it was 19.2. The EC50 in data set [3] was 3.24 µM; in data set [5], 2.9 µM; in data set [6] it was 6.26 µM; in data set [7], > 30 µM; in [10], > 120 µM; in [11], 3.49 µM. Moreover, the values for the viability at 4.8 µM in data set [25] and in [30] were 67.4% and 80.4%, respectively. Also, in data set [8], the “Ratio EC50” value turned out to be 34.4.

The values above are taken from ChEMBL document CHEMBL4765454, “Betulinic acid derived amides are highly cytotoxic, apoptotic and selective” (Eur J Med Chem, 2020).
